From ChEMBL document CHEMBL1150329, “The discovery of fused pyrrole carboxylic acids as novel, potent D-amino acid oxidase (DAO) inhibitors” (Bioorg Med Chem Lett, 2008)
The source made the active and inactive calls. The rule behind the calls is not given here.

How the values were obtained:
[1] = target: D-amino-acid oxidase (Homo sapiens, UniProt P14920); assay: Inhibition of human DAO
[2] = target: T1, D-aspartate oxidase (Homo sapiens, UniProt Q99489); assay: Inhibition of human DDO
T1 sequence (Q99489 whole entry): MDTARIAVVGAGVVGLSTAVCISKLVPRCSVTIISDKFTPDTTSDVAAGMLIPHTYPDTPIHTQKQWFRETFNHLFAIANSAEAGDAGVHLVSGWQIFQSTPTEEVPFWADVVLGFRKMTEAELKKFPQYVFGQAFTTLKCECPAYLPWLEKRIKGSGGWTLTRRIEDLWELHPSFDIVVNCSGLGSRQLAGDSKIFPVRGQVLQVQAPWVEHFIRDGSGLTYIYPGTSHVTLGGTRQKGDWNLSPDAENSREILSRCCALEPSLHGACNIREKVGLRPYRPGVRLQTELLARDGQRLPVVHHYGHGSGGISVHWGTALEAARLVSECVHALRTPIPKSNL

[3] = target: Cytochrome P450 3A4 (Homo sapiens, UniProt P08684); assay: Inhibition of CYP3A4; type: ADME
[4] = target: Cytochrome P450 2D6 (Homo sapiens, UniProt P10635); assay: Inhibition of CYP2D6; type: ADME
[5] = Inhibition of CYP3C9; type: ADME
[6] = system: Rattus norvegicus; assay: Ex vivo inhibition of DAO in ip dosed rat kidney; type: functional, organism-based
Outline: (§1)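 Rats were given 25, 75 or 150 mg/kg ip. DAO enzyme activity was measured ex vivo in kidney and cerebellum at 1, 2 and 4 h after dosing and compared with vehicle-dosed rats. Time and treatment effects were tested by two-way ANOVA, with Bonferroni post tests for individual dose-versus-vehicle comparisons.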

[7] = system: Rattus norvegicus; assay: Ex vivo inhibition of DAO in ip dosed rat cerebellum; type: functional, organism-based; outline: as §1
[8] = system: Rattus norvegicus; assay: Ex vivo inhibition of DAO in rat cerebellum at 25 mg/kg, ip after 1 hr; type: functional, organism-based; set-up: dose 25 mg/kg; outline: as §1

D-amino-acid oxidase, sequence (P14920 whole entry): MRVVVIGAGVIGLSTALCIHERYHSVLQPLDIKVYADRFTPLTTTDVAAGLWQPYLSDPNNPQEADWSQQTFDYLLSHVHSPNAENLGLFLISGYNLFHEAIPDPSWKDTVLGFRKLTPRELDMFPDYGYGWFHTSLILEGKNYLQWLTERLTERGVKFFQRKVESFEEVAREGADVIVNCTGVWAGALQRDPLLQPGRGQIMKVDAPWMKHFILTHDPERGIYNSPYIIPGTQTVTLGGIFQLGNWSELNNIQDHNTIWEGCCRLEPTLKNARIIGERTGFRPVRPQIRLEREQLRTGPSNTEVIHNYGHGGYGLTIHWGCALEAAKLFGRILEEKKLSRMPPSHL
Cytochrome P450 3A4, sequence (P08684 whole entry): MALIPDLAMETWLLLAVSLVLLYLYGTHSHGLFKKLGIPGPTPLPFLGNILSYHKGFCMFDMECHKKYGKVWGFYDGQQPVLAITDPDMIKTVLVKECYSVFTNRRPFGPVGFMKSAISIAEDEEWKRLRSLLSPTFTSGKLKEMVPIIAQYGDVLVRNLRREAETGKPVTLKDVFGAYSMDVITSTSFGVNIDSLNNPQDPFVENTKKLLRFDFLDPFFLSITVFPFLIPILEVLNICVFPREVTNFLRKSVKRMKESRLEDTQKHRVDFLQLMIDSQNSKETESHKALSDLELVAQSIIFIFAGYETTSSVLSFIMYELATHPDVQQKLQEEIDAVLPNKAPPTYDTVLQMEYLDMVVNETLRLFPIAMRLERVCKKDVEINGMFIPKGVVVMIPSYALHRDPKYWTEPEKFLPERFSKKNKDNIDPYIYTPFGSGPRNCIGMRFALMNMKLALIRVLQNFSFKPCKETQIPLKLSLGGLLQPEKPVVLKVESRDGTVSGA
Cytochrome P450 2D6, sequence (P10635 whole entry): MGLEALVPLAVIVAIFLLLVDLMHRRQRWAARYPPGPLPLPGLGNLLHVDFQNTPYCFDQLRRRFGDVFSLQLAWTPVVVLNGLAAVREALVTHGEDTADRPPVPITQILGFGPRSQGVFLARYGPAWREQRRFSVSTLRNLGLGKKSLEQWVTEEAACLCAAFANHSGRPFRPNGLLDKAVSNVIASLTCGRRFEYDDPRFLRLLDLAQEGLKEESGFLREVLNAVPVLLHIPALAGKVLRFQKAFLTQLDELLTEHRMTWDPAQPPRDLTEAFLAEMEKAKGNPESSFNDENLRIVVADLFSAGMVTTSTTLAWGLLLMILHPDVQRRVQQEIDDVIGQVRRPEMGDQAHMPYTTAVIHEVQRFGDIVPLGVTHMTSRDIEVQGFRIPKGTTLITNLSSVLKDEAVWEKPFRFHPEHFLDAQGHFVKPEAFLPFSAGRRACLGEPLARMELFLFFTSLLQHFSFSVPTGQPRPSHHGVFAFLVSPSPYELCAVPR

SMILES | IC50 [1] | other results
O=C(O)c1cc2ccccc2[nH]1 [INDOLE-2-CARBOXYLIC ACID] | 0.745 µM | IC50 [2]: > 5 µM
O=C(O)c1cc2sc(Cl)cc2[nH]1 | > 5 µM | 
O=C(O)c1cc2ncsc2[nH]1 | 4.2 µM | 
O=C(O)c1cc2occ(-c3cccc(Cl)c3)c2[nH]1 | > 5 µM | 
O=C(O)c1cc2occ(Cl)c2[nH]1 | 1.43 µM | 
N#Cc1csc2cc(C(=O)O)[nH]c12 | 1.15 µM | 
O=C(O)c1cc(Cl)c(Cl)o1 | 0.343 µM | IC50 [2]: > 5 µM
O=C(O)c1cc2oc(-c3ccc(Cl)cc3)cc2[nH]1 | > 5 µM | 
O=C(O)c1cc2scnc2[nH]1 | 0.516 µM | 
O=C(O)c1cc2ocnc2[nH]1 | > 5 µM | 
O=C(O)c1cc2[nH]ncc2[nH]1 | > 5 µM | 
Cc1oc2cc(C(=O)O)[nH]c2c1C | > 5 µM | 
O=C(O)c1cc2occc2[nH]1 |  | IC50 [2]: > 5 µM; IC50 [3]: > 10 µM; IC50 [4]: > 10 µM; IC50 [5]: > 10 µM; Activity [6]: Active; Activity [7]: Active; Activity [8]: inactive
O=C(O)c1cc2occ(-c3cccnc3)c2[nH]1 | > 5 µM | 
O=C(O)c1cc2oc(-c3cccc(Cl)c3)cc2[nH]1 | > 5 µM | 
O=C(O)c1cc2occ(CO)c2[nH]1 | > 5 µM | 
O=C(O)c1cc2oc(-c3ccccc3)cc2[nH]1 | > 5 µM | 
O=C(O)c1cc2oc(Cl)cc2[nH]1 | > 5 µM | 
O=C(O)c1cc2sccc2[nH]1 | 0.245 µM | IC50 [3]: > 10 µM; IC50 [4]: > 10 µM; IC50 [5]: > 10 µM
O=C(O)c1cc2oc(-c3ccc(Cl)cc3Cl)cc2[nH]1 | > 5 µM | 
O=C(O)c1ccc[nH]1 | > 5 µM | 
O=C(O)c1cc2occ(-c3ccc(Cl)cc3)c2[nH]1 | > 5 µM | 
O=C(O)c1cc2ccsc2[nH]1 | 0.269 µM | 
Oc1noc2cc(Cl)ccc12 |  | IC50 [2]: > 5 µM
